Assay outcomes: PubChem, Broad Institute
Most compounds without a hit are left out; they make up all but 3.8% or so of the library.
DENV2 CPE rescue: inhibitors of DENV2 cytopathic effect | 350,000 compounds, 1.7% hits | AID 651640 | DENV2-infected cells, cytopathic effect rescue, plate reader | CPE inhibition, % at 9.99 µM; in the data active = CPE inhibition above about 20%, passing the limit was not always enough; inconclusive = no clear call, values can overlap the other calls; tested in BHK-21 cells;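 also: 0% = median of neutral control wells and 100% = median of positive control wells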
Xi reactivation: X-chromosome reactivation activator; XiGFP mouse fibroblasts, % GFP-positive cells imaging, 3 d; cells co-treated with 5-aza-dC sensitizer; scaled so ellipticine positive control = 100%; activation, % at 7.58 µM; 360,000 compounds, 0.055% hits; AID 743238;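 active = mean normalized replicate activation at least 10% and every replicate at or above 10%; inconclusive = only one of the two criteria met; inactive = mean below 10% and not all replicates reach 10%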;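 also: 0% = median of on-plate neutral control wells and 100% = ellipticine 6 µM median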
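System: 68-5-11 XiGFP fibroblast line; Timing: 3 days compound exposure; Compound dosing: one concentration, pinned; Benchmarks: positive control ellipticine, 6 µM final; Buffer or medium: DMEM containing 5-aza-dC.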
ARNT TACC3 PPI: disruptors of human ARNT/TACC3 interaction; Q9Y6A5; inhibition, % at 9.99 µM; AlphaScreen His-ARNT PAS-B/GST-TACC3 binding, luminescence; TACC3 fragment carries E629A point mutation; 390,000 compounds, 0.66% hits;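 active = mean inhibition of replicates at least 50% and at least half of replicates each reaching 50%; inconclusive = half or more replicates reach 50% but mean below 50%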;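 also: 0% = complete ARNT plus TACC3 wells and 100% = ARNT alone without TACC3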
FN deposition inh: fibronectin deposition inhibition; AH1F fibroblasts, Alexa488-fibronectin deposition fluorescence, overnight; inhibition, % at 12.6 µM; 350,000 compounds, 0.086% hits;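 active = mean inhibition across replicates of 30% or more, regardless of how many single replicates reach that level; inconclusive = mean under 30% yet at least half of replicates reach 30%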;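 also: positive control wells lacked labelled fibronectin entirely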
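material = AH1F fibroblast monolayer depositing Alexa488-labelled fibronectin into matrix | amount = 10000 AH1F cells/well | buffer or medium = DMEM plus 2% serum, read in PBS | incubation = 1 h cell adhesion before compound, then overnight fibronectin incubation | detection = fluorescence at 485 nm excitation, 525 nm emission | evaluation = percent inhibition as loss of matrix-bound fibronectin fluorescence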
FGF22 binding: binders of recombinant human FGF22 by thermal shift. 340,000 compounds, 1.5% hits. Q9HCT0. SYPRO orange fluorescence; percent of sucrose octasulfate shift, DMSO zero. activity (Tm shift, normalised), % at 9.99 µM;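 active = mean Tm shift, scaled 0 neutral to 100 positive control, at about 1.3% or above, every replicate too, limit read from the data; inconclusive = no clear call, values can overlap the other calls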
Target sequence (Q9HCT0 whole entry, looked up): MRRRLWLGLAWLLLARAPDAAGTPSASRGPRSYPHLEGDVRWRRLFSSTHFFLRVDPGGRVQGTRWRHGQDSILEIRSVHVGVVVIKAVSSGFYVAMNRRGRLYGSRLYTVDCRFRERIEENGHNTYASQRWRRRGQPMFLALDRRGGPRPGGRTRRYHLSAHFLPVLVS
SIRT5 block: inhibitors of human sirtuin-5 desuccinylase; Q9NXA8; AID 652115; Purified SirT5, succinyl-peptide AMC, trypsin-coupled fluorescence; 330,000 compounds, 1.1% hits; inhibition, % at 15 µM; in the data active = inhibition above about 15%; inconclusive = no clear call, values can overlap the other calls
Target sequence (Q9NXA8 whole entry, looked up): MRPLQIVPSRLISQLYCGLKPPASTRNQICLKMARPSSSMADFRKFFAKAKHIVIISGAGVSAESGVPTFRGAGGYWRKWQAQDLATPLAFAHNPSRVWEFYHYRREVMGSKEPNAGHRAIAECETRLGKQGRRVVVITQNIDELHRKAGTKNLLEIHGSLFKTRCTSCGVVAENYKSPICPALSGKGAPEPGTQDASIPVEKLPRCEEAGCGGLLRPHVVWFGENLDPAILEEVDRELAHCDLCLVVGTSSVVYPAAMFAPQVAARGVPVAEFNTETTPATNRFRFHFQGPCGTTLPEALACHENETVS
An asterisk follows results filed as active; ? = inconclusive; nt = no result shown.

SMILES | DENV2 CPE rescue | Xi reactivation | ARNT TACC3 PPI | FN deposition inh | FGF22 binding | SIRT5 block
Cc1cccc(S(=O)(=O)N2CC[C@@H]3[C@H](CO)Nc4ccc(C#Cc5cccc(F)c5)cc4[C@@H]32)c1 | 2 | 0 | 9 | -24 | 0 | 6
Cc1nnc(SCC(=O)Nc2ncc3c(n2)CC(c2ccccc2)CC3=O)s1 (stereo not given) | nt | nt | -1 | -4 | nt | 28*
COc1ccc(S(=O)(=O)Nc2ccc3c(c2)C(=O)N([C@@H](C)CO)C[C@@H](C)[C@@H](CN(C)Cc2ccc(C(F)(F)F)cc2)OCCCC[C@@H](C)O3)cc1 | -9 | 0 | 0 | 6 | 0 | 22*
CCN1CCN(S(=O)(=O)c2ccc(Cl)c(C(=O)N(C)CCOc3ccc(Cl)cc3)c2)CC1 | 67* | 0 | 4 | -4 | 0 | 1
O=C(C[C@H]1C=C[C@H](NC(=O)c2cccc(F)c2)[C@H](CO)O1)NCCN1CCCC1 | 4 | 0 | 0 | 10 | 0 | 0
C[C@@H]1CN([C@@H](C)CO)C(=O)Cc2cc(NS(=O)(=O)c3ccccc3)ccc2O[C@H]1CN(C)Cc1ccc(-c2ccccc2)cc1 | ? | 0 | 2 | nt | 0 | 2
N=c1c(C(=O)NC2CCCCC2)cc2c(=O)n3ccccc3nc2n1Cc1ccc(F)cc1 | 4 | 0 | -1 | 3 | 0 | 23*
COc1ccc(OC)c(NC2c3ncccc3C(=O)N2Cc2ccco2)c1 (stereo not given) | 5 | nt | -18 | nt | 0 | 16*
CC(SC(=S)N1CCCC1)C(=O)O (stereo not given) | 0 | 0 | nt | 7 | 0 | 20*
COCC#Cc1ccc2c(c1)O[C@@H](CN(C)C(=O)Nc1ccc(OC)cc1)[C@H](C)CN([C@@H](C)CO)S2(=O)=O | ? | 0 | 5 | 3 | 0 | 4
COCc1cn(CC[C@@H]2CC[C@@H](NC(=O)Nc3c(C)noc3C)[C@@H](CO)O2)nn1 | 3 | 0 | -6 | -8 | 0 | -1
O=C(Cc1cccnc1)N[C@H]1CC[C@H](CCn2cc(Cc3ccccc3)nn2)O[C@@H]1CO | 77* | 0 | -7 | nt | 0 | 1
COc1ccc(NC(=O)Cn2nnc(C(=O)Nc3ccc(F)c(Cl)c3)c2N)cc1 | -8 | 0 | -6 | 3 | 0 | 15*
COC(=O)c1c(NC(=O)C2Cc3ccccc3C(=O)O2)sc2c1CCCC2 (stereo not given) | 1 | 0 | 0 | 4 | 0 | -2
N#CC1=C(N)C(C#N)(C#N)[C@H](c2cccnc2)[C@H]2CN(C(=O)OCc3ccccc3)CC=C12 | -1 | 0 | 26 | 12 | 0 | 16*
C[C@H](C(=O)N(C)C[C@@H]1OCc2ccccc2-c2c(n(C)c3ccccc23)C(=O)N([C@H](C)CO)C[C@H]1C)c1ccccc1 | 18 | 0 | nt | -15 | 0 | 3
C[C@@H]1CN([C@@H](C)CO)C(=O)c2cc(C#CC3CCCC3)cnc2O[C@H]1CN(C)C(=O)C1CCCCC1 | -6 | 0 | 2 | -7 | 0 | 11
COc1cccc(/C=C/C(=O)OCC(=O)NCC2CCCO2)c1 (stereo not given) | nt | 1 | -2 | 1 | nt | nt
Cc1ccc(S(=O)(=O)N2[C@@H](c3ccc(F)cc3)C(C(=O)O)=CC[C@H]2c2cccc(Cl)c2)cc1 | ? | 0 | -4 | -8 | 0 | nt
CC(C)C[C@H](NS(=O)(=O)c1ccc(F)cc1F)C(=O)N1CCC[C@H]1C(=O)NCc1ccccc1 | -1 | 0 | nt | 8 | 0 | 23*
COc1cccc(CNC(=O)C[C@H]2CC[C@H](NC(C)=O)[C@@H](CO)O2)c1 | 18 | 0 | -7 | -7 | 0 | -2
C=CCN(Cc1nc(-c2ccc(OC)cc2)no1)C(=O)c1ccc2c(c1)OCO2 | 2 | 1 | 3 | -1 | 0 | 17*
C[C@@H]1CN([C@@H](C)CO)C(=O)c2cc(C#CCC3CCCC3)cnc2O[C@H]1CN(C)S(=O)(=O)c1cccs1 | 38* | 0 | 6 | nt | 0 | -2
Cc1nn(C)c(Cl)c1C(=O)NCC(=O)Nc1ccc(C(C)C)cc1 | -1 | 0 | -2 | -9 | 44* | 0
COc1cc(CNCCCCO)ccc1OCc1ccccc1F | -3 | 0 | 2 | 8 | 43 | -1
SMILES | DENV2 CPE rescue | Xi reactivation | ARNT TACC3 PPI | FN deposition inh | FGF22 binding | SIRT5 block
CC(C)C1Cc2ccccc2-c2[nH]c(=S)[nH]c(=O)c21 (stereo not given) | 72* | 0 | nt | -5 | 0 | -5
O=C(C[C@@H]1CC[C@@H]2[C@H](COC[C@@H](O)CN2Cc2cccc(F)c2)O1)NCc1cccc(F)c1 | -1 | 0 | -5 | -5 | -1 | -3
O=C(Nc1ccccc1)n1cc(-c2ccccn2)c(N2CCOCC2)n1 | ? | 0 | nt | -2 | 44* | 1
O=S(=O)(N[C@@H]1CC[C@H](CCn2cc(-c3cccnc3)nn2)O[C@H]1CO)c1ccccc1 | 15 | 0 | -6 | nt | 0 | 8
C[C@H]1CN([C@@H](C)CO)C(=O)c2cc(-c3cccc(F)c3)cnc2O[C@H]1CN(C)C | 7 | -1 | -7 | -4 | 0 | -1
C[C@H](CO)N1C[C@H](C)[C@H](CN(C)Cc2ccc(Oc3ccccc3)cc2)Oc2ccc(NC(=O)C3CC3)cc2CC1=O | -2 | 0 | 4 | nt | 0 | 6
COc1ccc(/C=N/NC(=O)c2ccccc2O)cc1Cn1cc(Cl)cn1 | nt | nt | 4 | nt | nt | nt
CCOC(=O)c1c(C)[nH]c(C(=O)N/N=C/c2cc([N+](=O)[O-])ccc2O)c1C | -5 | 0 | 72* | 4 | 0 | 0
O=C(Nc1cc(F)ccc1F)N1CC(=O)N2[C@@H](CO)[C@H](c3ccc(-c4cccnc4)cc3)[C@@H]2C1 | 2 | 0 | nt | nt | nt | -1
